Measured values: the EternaBench riboswitch data

System: MS2 coat protein
Assay: apparent Kd, MS2 coat protein; higher = weaker binding; RNA-MaP array; tryptophan 2.4 mM where present
Method in brief: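 Green signal was scaled to red-channel RNA signal and control-cluster median Fmax, and the apparent Kd was taken as the median of filtered per-cluster binding-curve fits. The binding series used SNAP-549-labelled MS2 coat protein from 0.7 or 1.5 nM, doubling to 3 µM, on designs transcribed by stalled E. coli RNA polymerase on Illumina sequencing-chip clusters. Each series ran without and then with constant ligand in 100 mM Tris-HCl pH 7.5, 80 mM KCl, 4 mM MgCl2, BSA, DTT, yeast tRNA and Tween-20.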

[1] = designed as: OFF switch for tryptophan, no ligand
[2] = ligand present: tryptophan, designed as: OFF switch for tryptophan
[3] = designed as: ON switch for tryptophan, no ligand
[4] = ligand present: tryptophan, designed as: ON switch for tryptophan

| Sequence | apparent Kd [1] | apparent Kd [2] | apparent Kd [3] | apparent Kd [4] |
| --- | --- | --- | --- | --- |
| AGCACUGUGACGGCCGCCACUACAUAUAGGGUGGUCAGGCCCAUAAUACAUGAGGAUCACCCAUGUAGGACCGGGUCUCAGUGCA | 16.8 nM | 12.1 nM |  |  |
| AAUAAACAUGAGGAUCACCCAUGUAGGGUGCGAGGACCGGUACGGCCGCCACUCGGGUGAAAACAUGAGGAUCACCCAUGUUAAA | 198 nM | 420 nM |  |  |
| UUAUAAGUACCGGUCCUCAGAUCCUCAUGACGAGGACCGGUACGGCCGCCACUCGAAACAUGAGGAUCACCCAUGUAAUAAUAUC | 23.8 nM | 24.7 nM |  |  |
| CUACAUUUGUAGAAACCGGUCAACAAUAAUCGAGGACCGGUACGGCCGCCACUCGUAUAAUUUUAUACAUGAGGAUCACCCAUGU |  |  | 13.5 nM | 13.4 nM |
| GGUAUGUAUUCGGAAACGAAUGCAUACCAACGAGGACCGGUACGGCCGCCACUCGCCGUCCUCAAACAUGAGGAUCACCCAUGUA | 25.9 nM | 68.5 nM |  |  |
| AACAUGAGCACGGCCGCCACUCCAUGAACAUGAGGAUCACCCAUACACAUGAGGAUCACCCAUGUGAGGACCGGGUGUCCAUGUG | 13.3 nM | 56.6 nM |  |  |
| AUUCAUGGAAACAUGAGAUAUCCUACCGGUCGAGGACCGGUACGGCCGCCACUCGGUUGGUGGCACAUGAGGAUCACCCAUGUUA |  |  | 291 nM | 265 nM |
| AAUGUAUGGCACAUGAGGAUCACCCAUGUGCGAGGACCGGUACGGCCGCCACUCGGUCGGUGGUUAAUGAAGCUAUACAUUAAUG | 40 nM | 57.7 nM |  |  |
| CGAUAUAAGACGGCCGCCACUAUUAUGUAACAAAAUAAACAUGAGGAUCACCCAUGUACAUGGGAUAGGACCGGGUCCAAUAACG |  |  | 112 nM | 58.2 nM |
| UGUGGGCGCACGGCCGCCACUGUCUUCAUCUGUUUGUCUACAUGAGGAUCACCCAUGUUGGUUUACAGGACCGGGUGCAUCUAUG |  |  | 45.2 nM | 30.1 nM |
| GGUACAUGAGGAUCACCCAUGUAUUAGUGCCGAGGACCGGUACGGCCGCCACUCGCUUCACAUGAGGAUCACCCAUGUGUCACAG |  |  | 32 nM | 40.8 nM |
| CCUAUGCAGUCGGCCGCCACUGAACAUGAGGAUCACCCAUGUUAUUAUAAAUAUGGUCCUAAAAUCAGGACCGGGACUGUAUAGG | 68 nM | 228 nM |  |  |
| AACGGUCGUACCGGAAUGAUCCUCAUGUAACGAGGACCGGUACGGCCGCCACUCGAUAACAUGAGGAUCACCCAUGUAAUAAUAA | 12.9 nM | 11 nM |  |  |
| AUAUAUACAUGAGGAUCACCCAUGUUAUUUCGAGGACCGGUACGGCCGCCACUCGAUAGAGUAGAAGUAAAUUUUGUUACAUGUA |  |  | 11.1 nM | 11.4 nM |
| AUACAUGAGGAUCACCCAUGUGAUGGCCGGCGAGGACCGGUACGGCCGCCACUCGUGAUCCGUCCUGAGAGCAAAGCCCUCAACA |  |  | 82.1 nM | 102 nM |
| AUUGUGAAGUCGGCCGCCACUGCAUAGUUUAACCACAUGUAACAUGAGGAUCACCCAUGUAAUGACAGGACCGGGACAAUAGUAA |  |  | 28 nM | 21.1 nM |
| AUGACUAACAAAGAAGAUAAAAUGGGUGAACGAGGACCGGUACGGCCGCCACUCGGACAUGAGGAUCACCCAUGUCCAUGUGCAA | 22.3 nM | 28.7 nM |  |  |
| UCAUAAGUACCGGUCCUCAGAUCCUCAUGACGAGGACCGGUACGGCCGCCACUCGAAACAUGAGGAUCACCCAUGUAAUAAUACU | 24.1 nM | 23.6 nM |  |  |
| GGUACAUGAGGAUCACCCAUGUAUUAGUGCCGAGGACCGGUACGGCCGCCACUCGCUUCACAUGAGGAUCACCCAUGUGUCACUG |  |  | 29.8 nM | 39.8 nM |
| AUGCAUAGCACGGCCGCCACUCAAAUUAAACAUGAGGAUCACCCAUGUAACAUGGAUAAAAUAAAGAGGACCGGGUGAAAUGCAA |  |  | 28.3 nM | 18.9 nM |
| CUAUGCAGGUCGGCCGCCACUACACACAUGAGGAUCACCCAUGUAGUUACUGGGUGAAGUGGCAGUAGGACCGGGACCUGCAUAU |  |  | 257 nM | 360 nM |
| UCGGAGAAGUCGGCCGCCACUGAACUCUUGUUCUACAUGAGGAUCACCCAUGUUCCUUUGUUUAACAGGACCGGGACUUAUACGA |  |  | 224 nM | 96.3 nM |
